# Beta cell apopt: blocks beta cell apoptosis; INS-1E cytokine-induced death, ATP luminescence, 48 h; percent of positive-control rescue, neutral wells zero; AID 435005; 300,000 compounds, 0.8% hits; protection from apoptosis, % (no concentration beside the values);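 active = Every replicate reaches about 75%, or at least half do and their mean reaches it too, limit read from the data; inconclusive = At least half of replicates reach the limit but their mean does not; inactive = Under half of replicates reach the limit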;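 note: 0% = cytokine-treated negative control wells and 100% = positive control rescue; higher means more ATP so stronger rescue from cytokine killing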
# Mot1-301 SUMO: blocks SUMOylation pathway, rescuing yeast Mot1-301 growth. S. cerevisiae Mot1-301 growth rescue, ATP luminescence, 38.5C; percent above DMSO median, 100 means doubled. growth rescue, % at 18.8 µM. 320,000 compounds, 1% hits. AID 2716;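 active = every valid replicate shows activation above 250% relative to neutral control wells; inactive = the rest, any valid replicate at or below 250%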;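 note: OY570 slx delta 5 strain wells were the positive control but not used for scaling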
# CSC inhib: blocks cancer stem cells; cancer stem cell-like cells viability, luminescence; inhibition, % at 7.5 µM; 300,000 compounds, 1.1% hits; AID 2717; in the data active = inhibition above about 75%; inconclusive = no clear call, values can overlap the other calls; tested in HMLE shEcad cells
# Efflux pump mplx: inhibitors of Candida antifungal efflux pumps expressed in yeast. inhibition, % at 10 µM. 330,000 compounds, 0.44% hits. S. cerevisiae Candida pump triplex, Nile Red efflux. AID 485275;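 active = plate passing quality check with inhibition over a set limit, or well fluorescence over plate mean plus 4 SD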;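 note: Nile Red retained in pooled yeast measured as flow cytometry median fluorescence; 0% = buffer negative control and 100% = Enniatin B positive control; higher means more Nile Red kept so more efflux inhibition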
# WT yeast gro inh: growth inhibition of WT yeast, mitochondrial fusion screen; 190,000 compounds, 2.1% hits; mitochondrial fusion phenotypic screen, WT strain; inhibition, % at 10 µM; AID 1362; in the data active = inhibition above about 58%; tested in S. cerevisiae
# T cruzi inh: blocks replication of Trypanosoma cruzi | T. cruzi beta-gal in NIH3T3, luminescence, 90 h | inhibition, % (concentration not given with the values) | 300,000 compounds, 1.4% hits | AID 1885;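 active = mean inhibition across valid replicates above about 55%, limit read from the data; inconclusive = mean below that limit but half or more replicates reach it; inactive = mean below it, under half of replicates reach it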;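 note: signal also drops with host cell toxicity which is not excluded here; 0% = plate median of DMSO wells and 100% = zero luminescence signal; higher percent means less beta-gal luminescence so fewer parasites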
#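 Incubation – ≥90 h infection period, 3 h prior cell attachment · System – NIH/3T3 fibroblasts plus reporter T. cruzi · Doses – compound pinned at 50 nL/well, DMSO · Read-out basis – percent inhibition of parasite-derived β-gal signal · Signal – luminescent β-galactosidase signal after 60 min lysis · Also added – 5000 T. cruzi trypomastigotes/well · Medium – Low-serum DMEM with 2% FBS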
# Yeast cmpd fluor: counter-screen for efflux pump inhibitors: compound fluorescence. shares compounds with Efflux pump mplx. S. cerevisiae AD/pABC3, flow cytometry. fluorescence ratio to DMSO, % at 10 µM. 1,700 compounds, 4% hits;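 active = fluorescence ratio to DMSO above its plate's cutoff, the plate mean ratio plus 5 SD, cut at about 210% in these data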;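 note: unstained yeast with no Nile Red so the signal is compound autofluorescence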
# CaMdr1 efflux inh: Candida Mdr1 efflux pump inhibition | AID 588518 | S. cerevisiae AD/CaMDR1, Nile Red efflux, flow cytometry | inhibition, % at 10 µM | 1,700 compounds, 1% hits | shares compounds with Efflux pump mplx; in the data active = inhibition above about 26%;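 note: 0% = DMSO vehicle and 100% = reference inhibitor; higher means more Nile Red retained so more efflux inhibition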
# CaCdr2 efflux inh: Candida Cdr2 efflux pump inhibition; Nile Red retention ratio vs DMSO, % at 10 µM; shares compounds with Efflux pump mplx; S. cerevisiae AD/CaCDR2, Nile Red retention, flow cytometry; 1,700 compounds, 4% hits; in the data active = Nile Red retention ratio vs DMSO above about 190%;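 note: higher ratio means more blocking of Cdr2 efflux of the dye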
# CaCdr1 efflux inh: Candida Cdr1 efflux pump inhibition; shares compounds with Efflux pump mplx; S. cerevisiae AD/CaCDR1, Nile Red efflux, flow cytometry; inhibition, % at 10 µM; 1,700 compounds, 1% hits; AID 588522;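 active = inhibition above the screen-wide mean plus twice its standard deviation, cut at about 32% in these data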
# Numbers without * were called inactive; ? = inconclusive; . = not tested or not shown. A selection: hits, their analogues and other compounds. The true share with any hit is near 4.8%.
SMILES,Beta cell apopt,Mot1-301 SUMO,CSC inhib,Efflux pump mplx,WT yeast gro inh,T cruzi inh,Yeast cmpd fluor,CaMdr1 efflux inh,CaCdr2 efflux inh,CaCdr1 efflux inh
CN1C/C(=C\c2ccc(N3CCOCC3)cc2)C(=O)/C(=C/c2ccc(N3CCOCC3)cc2)C1,-7,35,15,0.8*,-13,-18,99,0,114,0
O=C(c1cn(-c2ccccc2)nc1-c1ccccc1)N1CCN(c2ccccn2)CC1,6,-28,34,0,17,-1,.,.,.,.
CC(C)C(=O)N1CCC2(CC1)Oc1ccc(Cl)cc1C(=O)C21CC(c2ccc(Cl)cc2)=NO1 (stereo not given),13,-26,21,0,.,43,103,0,121,0
Clc1ccccc1OCCCn1ccnc1,-4,5,-8,0,.,1,.,.,.,.
O=C(NCc1ccc(/C=N\NC(=O)C(=O)Nc2ccccc2Br)o1)C(=O)Nc1ccccc1,16,-26,34,0.7*,.,-7,102,0,109,0
CN=c1scc(-c2ccccc2F)n1/N=C/c1ccc(O)c(O)c1O,.,.,.,.,39,-14,.,.,.,.
CCn1cc(/C=C(\NC(=O)c2ccccc2Cl)C(=O)N2CCN(C)CC2)c2ccccc21,.,.,.,.,.,-8,.,.,.,.
CC(=O)Nc1ccccc1OC(C)C(=O)NC(C)c1ccc(F)cc1 (stereo not given),3,167,7,5.8*,1,-21,117,0,131,0
O=C1c2ccccc2C(=O)N1CCc1nc(-c2cccnc2)no1,-5,-13,0,0,35,-4,.,.,.,.
O=C1c2cc(Cl)ccc2OC2(CCNCC2)C12CC(c1ccccc1)=NO2 (stereo not given),-5,-23,10,0,.,4,91,0,95,0
CN1CCN(C(=O)CN(Cc2ccc(Cl)cc2)S(C)(=O)=O)CC1,-7,16,-8,0,2,.,.,.,.,.
O=C(Nc1ccccc1Cl)c1ccccc1Oc1ccc(C(F)(F)F)cc1[N+](=O)[O-],5,847,-1,0.4*,83*,21,107,0,101,0
COc1cc(C(=O)NC(=S)Nc2ccc3c(c2)C(=O)N(C)C3=O)cc(OC)c1OC,2,22,-10,12*,-5,-11,108,0,106,0
Cc1cccc(CN2CCN(Cc3cccc4nonc34)CC2CCO)n1 (stereo not given),-5,11,-3,0,-1,4,.,.,.,.
O=C1OCCN1C(=O)[C@H]1[C@H](c2ccc(F)cc2)C(c2cccc(Cl)c2)=NN1c1ccccc1,.,.,.,1.4*,.,.,110,0,97,0
COc1ccc(-n2c(Cc3cccn3C)nnc2SCC(=O)NCCc2ccccc2)cc1,1,-1,-9,6.7*,-9,-15,103,0,98,0
CCOC(=O)C1=NN(c2ccc(Cl)cc2)C(=O)C1,-1,-17,-2,0,.,-3,.,.,.,.
O=C(CCC1CCCCC1)NNC(=O)c1cnccn1,7,-14,5,0,3,2,.,.,.,.
COc1cc(C)ccc1OCC(=O)Nc1nnc(C2CC2)s1,-4,2,-11,0,.,.,112,0,106,0
CCC(C)n1cnc2c(c1=O)c1nc3ccccc3nc1n2Cc1ccc(OC)cc1 (stereo not given),-2,31,4,70*,65*,40,100,0,123,1
O=C(COC(=O)c1cccc(Cl)c1Cl)NCCN1C(=O)CSC1=O,-7,-14,.,0,-7,-8,112,0,108,0
OCCCNc1cc(-c2ccnc(Nc3cccc(Cl)c3)n2)ccn1,-36,-14,-10,0,.,50,.,.,.,.
O=C(NN1C(=O)NC2(CCCCC2)C1=O)c1ccc(Cl)c(Cl)c1,0,-14,-24,0,.,.,.,.,.,.
COc1ccc(OC)c2c1cc(C(=O)N[C@@H](Cc1ccccc1)C(=O)O)n2C,-4,-7,5,0,.,-3,.,.,.,.
O=C(CCS(=O)(=O)c1ccccc1F)Nc1ccc(N2CCN(Cc3ccccc3)CC2)cc1,2,10,39,1.9*,.,.,109,0,89,0
SMILES,Beta cell apopt,Mot1-301 SUMO,CSC inhib,Efflux pump mplx,WT yeast gro inh,T cruzi inh,Yeast cmpd fluor,CaMdr1 efflux inh,CaCdr2 efflux inh,CaCdr1 efflux inh
Cc1ccc(NC(=S)Nc2ccc(Br)cc2)cc1,2,114,.,0,27,-1,.,.,.,.
O=C(c1sc2ccccc2c1Cl)N1CCN(c2ccccc2F)CC1,-1,-8,4,21*,54,-16,99,0,112,0
CCC1=C(OC(=O)N(CC)CC)N2C(=O)OC(=NCCc3c[nH]c4ccccc34)[C@]2(Cc2ccccc2)[C@H]2C1=CC[C@H]1C(=O)N(C)C(=O)[C@H]12,8,-2,-6,96*,.,1,112,39*,125,1
Cc1onc(-c2c(F)cccc2Cl)c1C(=O)NC(=S)NC1CCS(=O)(=O)C1 (stereo not given),0,-9,-6,6.5*,-7,-5,92,0,112,0
O=C(Nc1ccc(Br)cc1)Nc1ccccc1F,8,9,16,0,6,-12,.,.,.,.
CCCS(=O)(=O)c1nc(S(=O)(=O)c2ccc(C)cc2)c(NCc2ccco2)s1,-7,-6,-26,10*,13,19,98,0,87,0
COc1ccc(CC(=O)Nc2c3c(nn2-c2ccccc2C)CS(=O)C3)cc1 (stereo not given),-6,-14,.,0,0,-10,.,.,.,.
Cc1ccc([C@@H]2[C@@H]3C(=O)N(C)C(=O)[C@@H]3[C@@H]3C(=O)Nc4ccccc4C(=O)N23)cc1,6,-19,34,0.6*,.,-24,95,0,97,0
O=C(c1nc2nc(-c3ccccc3)cc(C(F)(F)F)n2n1)N1CCOCC1,3,.,-2,0,2,-8,.,.,.,.
COC(=O)c1ccc(N)c(N=CC2=C(O)CC(C)(C)CC2=O)c1,0,200,7,1.7*,10,-13,95,0,105,0
C/C(=N\NC(=O)c1nnn(-c2nonc2N)c1COc1ccc(F)cc1)c1ccc(Cl)cc1,-3,-8,-5,0,.,-3,99,0,109,0
COc1ccc(/C=C2\SC(=O)N(CC(=O)NNC(=O)c3ccccc3O)C2=O)cc1,3,-5,35,1,17,-12,.,.,.,.
